The record followed here is ChEMBL document CHEMBL4229349, “Challenging clinically unresponsive medullary thyroid cancer: Discovery and pharmacological activity of novel RET inhibitors” (Eur J Med Chem, 2018).

Molecules are shown by their SMILES.

Data set [1] in a line: Metabolic stability in human liver microsomes assessed as parent compound remaining at 1 uM after 15 mins in presence of NADPH by HPLC-MS/MS analysis. The class given is ADME, microsome. Conditions: read-out: Stability. In a few lines:
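The compound was incubated at 1 µM with human liver microsomes for 15 min, and the percentage of parent compound remaining was measured.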
A general note: Microsomes from liver hold many membrane-bound enzymes, among them those of drug oxidation.

A short description of data set [2]: Metabolic stability in human plasma assessed as parent compound remaining at 1 uM after 1 hr by HPLC-MS/MS analysis. Format: ADME, cell-free. The following applies: read-out: Stability. The essentials: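 The compound was incubated in human plasma for 1 h, and stability was expressed as the percentage of parent compound remaining.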

`Clc1ccc(SCc2n[nH]c(-c3ccc(Cl)cc3)n2)cc1`: the remaining at […], 1 µM in data set [1] amounted to 40%. In addition, the remaining at 1 h, 1 µM in data set [2] came out at 85%.
